Measured values taken from ChEMBL document CHEMBL1144611, “Optimization of 1,4-diazepan-2-one containing dipeptidyl peptidase IV inhibitors for the treatment of type 2 diabetes” (Bioorg Med Chem Lett, 2007).

Legend:
[1] = molecular target: Dipeptidyl peptidase 2 (Homo sapiens, UniProt Q9UHL4); assay: Inhibition of QPP
[2] = Cmax in Sprague-Dawley rat at 1 mg/kg, iv or 2 mg/kg, po; type: ADME, organism-based; settings: in vivo
Outline: (§1)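 Single iv dose of 1 mg/kg or oral dose of 2 mg/kg, given in water. Plasma clearance and half-life come from dosing; Cmax is the peak plasma level after oral dosing. Oral bioavailability was derived from the po versus iv data.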

[3] = Plasma clearance in Sprague-Dawley rat at 1 mg/kg, iv or 2 mg/kg, po; type: ADME, organism-based; outline: as §1
[4] = Half life in Sprague-Dawley rat at 1 mg/kg, iv or 2 mg/kg, po; type: ADME, organism-based; settings: in vivo; outline: as §1
[5] = Bioavailability in Sprague-Dawley rat at 2 mg/kg, po; type: ADME, organism-based; settings: in vivo; outline: as §1
[6] = Plasma clearance in dog at 1 mg/kg, iv or 2 mg/kg, po; type: ADME, organism-based, Canis lupus familiaris; outline: as §1
[7] = Plasma clearance in monkey at 1 mg/kg, iv or 2 mg/kg, po; type: ADME, organism-based, Macaca mulatta; settings: rhesus monkey; outline: as §1
[8] = (§2) Half life in dog at 1 mg/kg, iv or 2 mg/kg, po; type: ADME, organism-based, Canis lupus familiaris; settings: in vivo; outline: as §1
[9] = Half life in monkey at 1 mg/kg, iv or 2 mg/kg, po; type: ADME, organism-based, Macaca mulatta; settings: rhesus monkey, in vivo; outline: as §1
[10] = Bioavailability in dog at 2 mg/kg, po; type: ADME, organism-based, Canis lupus familiaris; settings: in vivo; outline: as §1
[11] = Bioavailability in monkey at 2 mg/kg, po; type: ADME, organism-based, Macaca mulatta; settings: rhesus monkey, in vivo; outline: as §1
[12] = Cmax in dog at 1 mg/kg, iv or 2 mg/kg, po; type: ADME, organism-based, Canis lupus familiaris; settings: in vivo; outline: as §1
[13] = Cmax in monkey at 1 mg/kg, iv or 2 mg/kg, po; type: ADME, organism-based, Macaca mulatta; settings: rhesus monkey, in vivo; outline: as §1
[14] = test system: Canis familiaris; assay: as §2; type: ADME, organism-based, Canis lupus familiaris; settings: in vivo; outline: as §1
[15] = molecular target: Dipeptidyl peptidase 4 (Homo sapiens, UniProt P27487); assay: Inhibition of DPP4
[16] = molecular target: Dipeptidyl peptidase 8 (Homo sapiens, UniProt Q6V1X1); assay: Inhibition of DPP8
Chain of Dipeptidyl peptidase 8 (Q6V1X1 whole entry): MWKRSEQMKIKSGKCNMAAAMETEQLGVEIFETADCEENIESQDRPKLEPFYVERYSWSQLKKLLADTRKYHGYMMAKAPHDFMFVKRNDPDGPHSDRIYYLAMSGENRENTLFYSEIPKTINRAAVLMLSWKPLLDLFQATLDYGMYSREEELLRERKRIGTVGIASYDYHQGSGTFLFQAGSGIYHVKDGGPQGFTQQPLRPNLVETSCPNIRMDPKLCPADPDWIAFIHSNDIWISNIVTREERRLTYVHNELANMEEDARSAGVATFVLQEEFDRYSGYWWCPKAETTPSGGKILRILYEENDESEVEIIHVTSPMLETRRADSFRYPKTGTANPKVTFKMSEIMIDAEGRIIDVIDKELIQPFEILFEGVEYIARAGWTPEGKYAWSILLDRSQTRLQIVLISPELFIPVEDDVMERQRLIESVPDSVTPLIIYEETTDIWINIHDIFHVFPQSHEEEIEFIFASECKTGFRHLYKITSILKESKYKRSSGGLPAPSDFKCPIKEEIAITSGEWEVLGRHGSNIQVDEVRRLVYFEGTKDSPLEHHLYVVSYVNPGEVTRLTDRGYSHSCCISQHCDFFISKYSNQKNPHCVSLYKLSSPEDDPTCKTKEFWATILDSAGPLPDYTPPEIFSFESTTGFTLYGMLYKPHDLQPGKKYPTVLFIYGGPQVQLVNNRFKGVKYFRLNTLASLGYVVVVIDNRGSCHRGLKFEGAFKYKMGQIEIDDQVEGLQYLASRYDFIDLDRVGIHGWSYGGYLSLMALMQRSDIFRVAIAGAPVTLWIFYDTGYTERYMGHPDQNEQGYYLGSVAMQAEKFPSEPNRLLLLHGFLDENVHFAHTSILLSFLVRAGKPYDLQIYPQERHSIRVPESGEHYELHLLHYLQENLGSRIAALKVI

Chain of Dipeptidyl peptidase 4 (P27487 whole entry): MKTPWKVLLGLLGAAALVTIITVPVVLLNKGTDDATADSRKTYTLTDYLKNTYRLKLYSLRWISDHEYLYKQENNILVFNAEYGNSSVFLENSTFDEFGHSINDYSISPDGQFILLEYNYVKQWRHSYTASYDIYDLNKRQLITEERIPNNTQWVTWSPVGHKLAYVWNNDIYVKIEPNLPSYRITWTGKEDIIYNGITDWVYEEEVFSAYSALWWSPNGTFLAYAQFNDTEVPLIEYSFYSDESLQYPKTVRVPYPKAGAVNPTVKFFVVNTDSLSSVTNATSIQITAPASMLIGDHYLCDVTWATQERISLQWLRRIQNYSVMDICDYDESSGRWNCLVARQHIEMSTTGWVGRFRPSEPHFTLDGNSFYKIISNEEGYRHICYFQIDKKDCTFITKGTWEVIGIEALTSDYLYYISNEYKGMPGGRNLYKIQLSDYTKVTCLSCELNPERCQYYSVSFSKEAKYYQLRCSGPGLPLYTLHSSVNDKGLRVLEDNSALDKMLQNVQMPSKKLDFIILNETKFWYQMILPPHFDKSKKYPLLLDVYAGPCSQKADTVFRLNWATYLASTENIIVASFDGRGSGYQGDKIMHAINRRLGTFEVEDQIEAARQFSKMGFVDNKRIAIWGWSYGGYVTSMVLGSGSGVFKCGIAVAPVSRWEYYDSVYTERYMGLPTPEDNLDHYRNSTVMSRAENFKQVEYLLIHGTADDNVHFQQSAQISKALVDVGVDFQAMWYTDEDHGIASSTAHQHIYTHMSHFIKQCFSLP

| Structure (SMILES) | IC50 [1] | Cmax [2] | clearance [3] | half-life [4] | bioavailability [5] | further results |
| --- | --- | --- | --- | --- | --- | --- |
| C[C@@H]1C(=O)N2CCC[C@@H]2CCN1C(=O)C[C@H](N)Cc1cc(F)c(F)cc1F | – | 40 nM | 152 mL/min/kg | 1.4 h | 21% | – |
| C[C@@H]1CCN(C(=O)C[C@H](N)Cc2cc(F)c(F)cc2F)[C@H](Cc2ccccn2)C(=O)N1 | – | 10 nM | 97 mL/min/kg | 2 h | 8.1% | – |
| CCN1CCCN(C(=O)C[C@H](N)Cc2cc(F)ccc2F)[C@H](C)C1=O | > 100 µM | 30 nM | 152 mL/min/kg | 0.8 h | 7.4% | – |
| C[C@@H]1C(=O)N(CC(=O)O)CCCN1C(=O)C[C@H](N)Cc1cc(F)ccc1F | > 100 µM | – | – | – | – | IC50 [15]: 0.0699 µM; IC50 [16]: > 100 µM |
| COC(=O)CN1CCCN(C(=O)C[C@H](N)Cc2cc(F)ccc2F)[C@H](C)C1=O | > 100 µM | – | – | – | – | IC50 [15]: 0.0116 µM |
| C[C@@H]1C(=O)N(C2CC2)CCCN1C(=O)C[C@H](N)Cc1cc(F)ccc1F | > 100 µM | 50 nM | 132 mL/min/kg | 1.6 h | 19% | – |
| CC1C(=O)NCCCN1C(=O)C[C@H](N)Cc1cc(F)ccc1F (some centres undefined) | > 100 µM | – | – | – | – | – |
| CC1CCNC(=O)CN1C(=O)C[C@H](N)Cc1cc(F)c(F)cc1F (stereo in doubt; 13a) | 44 µM | – | – | – | – | IC50 [15]: 0.765 µM; IC50 [16]: > 100 µM |
| CC1CCNC(=O)CN1C(=O)C[C@H](N)Cc1cc(F)c(F)cc1F (stereo in doubt; 13b) | > 100 µM | – | – | – | – | IC50 [15]: 1.05 µM; IC50 [16]: > 100 µM |

Further lines, with some results ahead:

| IC50 [1] | Cmax [2] | clearance [3] | half-life [4] | bioavailability [5] | Structure (SMILES) | further results |
| --- | --- | --- | --- | --- | --- | --- |
| > 100 µM | – | – | – | – | N[C@@H](CC(=O)N1CCCNC(=O)C1)Cc1cc(F)c(F)cc1F | – |
| – | 570 nM | 51 mL/min/kg | 4.3 h | 45% | C[C@@H]1C(=O)N(C2CC2)CCCN1C(=O)C[C@H](N)Cc1cc(F)c(F)cc1F | – |
| – | 140 nM | 92.8 mL/min/kg | 1.5 h | 49% | C[C@H]1CNC(=O)[C@@H](C)N(C(=O)C[C@H](N)Cc2cc(F)c(F)cc2F)C1 | clearance [6]: 8.1 mL/min/kg; clearance [7]: 39.4 mL/min/kg; half-life [8]: 8.1 h; half-life [9]: 4.4 h; bioavailability [10]: 77%; bioavailability [11]: 59%; Cmax [12]: 1210 nM; Cmax [13]: 290 nM |
| – | 170 nM | 87 mL/min/kg | 1.5 h | 64% | C[C@@H]1CCN(C(=O)C[C@H](N)Cc2cc(F)c(F)cc2F)[C@H](C)C(=O)N1 | clearance [6]: 8.5 mL/min/kg; clearance [7]: 42.3 mL/min/kg; t1/2 [14]: 7.2 h; half-life [9]: 4.7 h; bioavailability [10]: 88%; bioavailability [11]: 71%; Cmax [12]: 1290 nM; Cmax [13]: 430 nM |
| > 100 µM | – | – | – | – | C[C@@H]1C(=O)N[C@H](C(F)(F)F)CCN1C(=O)C[C@H](N)Cc1cc(F)c(F)cc1F | IC50 [15]: 0.139 µM |
| – | 90 nM | 94 mL/min/kg | 2 h | 36% | N[C@@H](CC(=O)N1CCCNC(=O)C1CC(F)(F)F)Cc1cc(F)c(F)cc1F (some centres undefined) | – |
| > 100 µM | 130 nM | 113 mL/min/kg | 1.3 h | 29% | C[C@@H]1C(=O)N(C)CCCN1C(=O)C[C@H](N)Cc1cc(F)c(F)cc1F | – |
| – | 80 nM | 82 mL/min/kg | 1.7 h | 23% | C[C@@H]1C(=O)N(CC(F)(F)F)CCCN1C(=O)C[C@H](N)Cc1cc(F)c(F)cc1F | – |
